# Experimental data collected from several papers.
# Compare with care: the assays were run in different laboratories.
Structure (SMILES),test,test system,conditions,measurement,value
Cc1ccc(-c2nc3ccccc3o2)cc1NC(=O)c1cc([N+](=O)[O-])c(N2CCNCC2)cc1Cl,metabolic stability,"CD-1 mouse, liver microsomes","1 µM, 1 h, pH 7.4",scaled CLint,12 mL/min/kg
CC(=O)Nc1nnc(N2CCN([C@@H](C)c3ccc4c(c3)OCO4)CC2)s1,,"monkey, plasma",1 µM,fraction unbound,0.068
O=C(CCCCCCC(=O)Nc1ccccc1)NO,,"cat, serum","oral, 250 mg/m², single dose",Cmax,39 ng/mL
c1ccc(-c2nc(N3CCc4cccnc4C3)c3ccccc3n2)nc1,metabolic stability,"mouse, liver microsomes",,microsomal CLint,520 µL/min/mg
Cc1cc(Cl)c(Cl)cc1NC(=O)c1ccc(N2CCNCC2)nc1,metabolic stability,"CD-1 mouse, liver microsomes","1 µM, 1 h, pH 7.4",scaled CLint,47 mL/min/kg
CNCc1cc(-c2ccccc2F)n(S(=O)(=O)c2cccnc2)c1,,"Sprague-Dawley rat, plasma","oral, 10 mg/kg",Vd/F,32.2 L/kg
O=C(O)C1CCN(c2nc(-c3ccccn3)nc3ccccc23)C1 (stereo not shown),metabolic stability,"mouse, liver microsomes",,microsomal CLint,< 1 µL/min/mg
Oc1c(Br)cc(Cl)c2cccnc12,,"Sprague-Dawley rat, plasma","subcutaneous, 10 mg/kg",Vd/F,15.1 L/kg
c1ccc(-c2nc(NCc3nc4ccccc4o3)c3ccccc3n2)nc1,metabolic stability,"mouse, liver microsomes",,microsomal CLint,119 µL/min/mg
C#Cc1cccc(Nc2ncnc3cc(OCCOC)c(OCCOC)cc23)c1,,"male Sprague-Dawley rat, plasma","oral, 12 mg/kg, single dose",Vd/F,4.3 L/kg
